Test results taken from PubChem BioAssay AID623981 (Broad Institute, 2012).
Several values for one entry are separate records, joined by “and”; a condition that tells them apart may be missing. Equal values may be shown once. Activity calls are given as the source filed them.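 The calls were made as follows: active = compounds lowering growth signal whose fitted half-effect dose is at most twice their top tested dose; inconclusive = flat fit with moderate inhibition, or poor curve fit; inactive = the rest.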

System: C. albicans CaCi-2 growth, Alamar Blue fluorescence, 48 h
Test: single-agent growth inhibition of fluconazole-resistant C. albicans, dose response, CaCi-2 strain, dry powder, plate reader, set 3 (AID 623981)
Settings: not given
How it was run: (§1)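 Assay system: fluconazole-resistant Candida albicans strain CaCi-2; input: inoculum A600 0.00015; buffer or medium: defined RPMI 1640 with MOPS buffer, uridine, glucose, Pen/Strep; incubation: 48 h at 37 °C, humidified, plus 2 h stain; technique: Alamar Blue fluorescence; benchmarks: amphotericin 10 µM as positive control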
With CC1/C=C/C=C\C=C\C=C\C=C\C=C\C=C\C(O[C@H]2OC(C)C(O)C(N)C2O)CC2OC(O)(CC(O)CC(O)C(O)CCC(O)CC(O)CC(=O)OC(C)C(C)C1O)CC(O)C2C(=O)O (stereo partly drawn) the AC50 was 92.3 nM. Work on CCOC(=O)N1C(=O)C2(CCCCC2)N(c2ccc(F)cc2)C1=S yielded an AC50 of 150 nM. Molecule CCOC(=O)N1C(=O)C2(CCCCC2)N(c2cccc(C)c2)C1=S has an AC50 of 1260 nM. For CCOC(=O)N1C(=O)C2(CCCCC2)N(c2ccc(Cl)cc2)C1=S, the AC50 was 221 nM. In the case of CCOC(=O)N1C(=O)C2(CCCCC2)N(c2ccc(C)cc2)C1=S, the AC50 is reported as 2740 nM and 3070 nM. In the case of CCOC(=O)N1C(=O)C2(CCCCC2)N(c2ccccc2)C1=S, the AC50 is reported as 697 nM. CCOC(=O)N1C(=O)C2(CCCCC2)N(c2ccc(C#N)cc2)C1=S showed an AC50 of 307 nM.

System: not listed separately
Test: as above
Settings: C. albicans CaCi-2 growth, Alamar Blue fluorescence, 48 h; at 3 µM (top of the series)
How it was run: as §1
In the case of C/C=C/[C@@H]1[C@H]2C[C@@H](C)CC[C@@H]2C(C)=C[C@H]1C(=O)c1c(O)c(-c2ccc(O)cc2)c[nH]c1=O, the activity change, negative = inhibition is reported as 47.9% (inactive).
